Assays:
Gossypium hirsutum [1] = test: Phytotoxicity against Gossypium hirsutum (cotton) plant assessed as growth inhibition at 300 g of active ingredient/ha administered using post-emergence treatment measured 30 days post treatment protocol under greenhouse conditions; assay type: organism-based; details: in vivo, other, 720 h
Method in brief: (§1)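 Compounds were formulated as 100 g/L emulsified concentrates in DMF with TW-80 as emulsifier, then diluted with water to the required concentration. They were applied postemergence to pot-grown plants in a greenhouse. The soil was clay, pH 6.5, with 1.6% organic matter, 37.3% clay particles and CEC 12.1 mol/kg. Sulfentrazone served as the reference control.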

Gossypium hirsutum [2] = test: Phytotoxicity against Gossypium hirsutum (cotton) plant assessed as growth inhibition at 150 g of active ingredient/ha administered using post-emergence treatment measured 30 days post treatment protocol under greenhouse conditions; assay type: organism-based; details: in vivo, other, 720 h; method in brief: as §1
[3] = Phytotoxicity against Oryza sativa (rice) plant assessed as growth inhibition at 300 g of active ingredient/ha administered using post-emergence treatment measured 30 days post treatment protocol under greenhouse conditions; assay type: organism-based; details: in vivo, read-out: GI; method in brief: as §1
[4] = Phytotoxicity against Brassica napus (oilseed rape) assessed as growth inhibition at 75 g of active ingredient/ha administered using post-emergence treatment measured 30 days post treatment protocol under greenhouse conditions; assay type: organism-based; details: in vivo, read-out: GI; method in brief: as §1
Zea mays [5] = test: Phytotoxicity against Zea mays (maize) plant assessed as growth inhibition at 450 g of active ingredient/ha administered using post-emergence treatment measured 30 days post treatment protocol under greenhouse conditions; assay type: organism-based; details: in vivo, other, 720 h; method in brief: as §1
Zea mays [6] = test: Phytotoxicity against Zea mays (maize) plant assessed as growth inhibition at 150 g of active ingredient/ha administered using post-emergence treatment measured 30 days post treatment protocol under greenhouse conditions; assay type: organism-based; details: in vivo, other, 720 h; method in brief: as §1
[7] = Phytotoxicity against Glycine max (soybean) plant assessed as growth inhibition at 75 g of active ingredient/ha administered using post-emergence treatment measured 30 days post treatment protocol under greenhouse conditions; assay type: organism-based; details: in vivo, read-out: GI; method in brief: as §1
[8] = Phytotoxicity against Oryza sativa (rice) plant assessed as growth inhibition at 75 g of active ingredient/ha administered using post-emergence treatment measured 30 days post treatment protocol under greenhouse conditions; assay type: organism-based; details: in vivo, read-out: GI; method in brief: as §1
Digitaria sanguinalis = test: Herbicidal activity against Digitaria sanguinalis (hairy crabgrass) assessed as growth inhibition at 75 g of active ingredient/ha administered using post-emergence treatment measured 15 days post treatment protocol under greenhouse conditions; assay type: functional
Method in brief: (§2)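 Test agents were formulated as 100 g/L emulsified concentrates (DMF solvent, TW-80 emulsifier), diluted with water and sprayed postemergence on pot-grown weeds. Seeds were sown 1-3 cm deep in clay soil (pH 6.5, 1.6% organic matter, 37.3% clay, CEC […]) and grown at 15–30 °C in a greenhouse. Dicots were treated at the two-leaf stage. Untreated and DMF-treated plants served as controls. Activity was scored visually 15 days after treatment.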

Senna tora [9] = test: Herbicidal activity against Senna tora assessed as growth inhibition at 75 g of active ingredient/ha administered using post-emergence treatment measured 15 days post treatment protocol under greenhouse conditions; assay type: functional; method in brief: as §2
Senna tora [10] = test: Herbicidal activity against Senna tora assessed as growth inhibition at 37.5 g of active ingredient/ha administered using post-emergence treatment measured 15 days post treatment protocol under greenhouse conditions; assay type: functional; method in brief: as §2
Chenopodium album [11] = test: Herbicidal activity against Chenopodium album assessed as growth inhibition at 75 g of active ingredient/ha administered using post-emergence treatment measured 15 days post treatment protocol under greenhouse conditions; assay type: functional; method in brief: as §2
Chenopodium album [12] = test: Herbicidal activity against Chenopodium album assessed as growth inhibition at 37.5 g of active ingredient/ha administered using post-emergence treatment measured 15 days post treatment protocol under greenhouse conditions; assay type: functional; method in brief: as §2
Amaranthus retroflexus [13] = test: Herbicidal activity against Amaranthus retroflexus assessed as growth inhibition at 150 g of active ingredient/ha administered using post-emergence treatment measured 15 days post treatment protocol under greenhouse conditions; assay type: functional; method in brief: as §2
Echinochloa crus-galli = test: Herbicidal activity against Echinochloa crus-galli (barnyard grass) assessed as growth inhibition at 75 g of active ingredient/ha administered using post-emergence treatment measured 15 days post treatment protocol under greenhouse conditions; assay type: functional; method in brief: as §2
Cerastium arvense [14] = test: Herbicidal activity against Cerastium arvense assessed as growth inhibition at 75 g of active ingredient/ha administered using post-emergence treatment measured 15 days post treatment protocol under greenhouse conditions; assay type: functional; method in brief: as §2
Cerastium arvense [15] = test: Herbicidal activity against Cerastium arvense assessed as growth inhibition at 37.5 g of active ingredient/ha administered using post-emergence treatment measured 15 days post treatment protocol under greenhouse conditions; assay type: functional; method in brief: as §2
Eclipta prostrata = test: Herbicidal activity against Eclipta prostrata assessed as growth inhibition at 37.5 g of active ingredient/ha administered using post-emergence treatment measured 15 days post treatment protocol under greenhouse conditions; assay type: functional; method in brief: as §2
Amaranthus retroflexus [16] = test: Herbicidal activity against Amaranthus retroflexus assessed as growth inhibition at 75 g of active ingredient/ha administered using post-emergence treatment measured 15 days post treatment protocol under greenhouse conditions; assay type: functional; method in brief: as §2
Brassica juncea = test: Herbicidal activity against Brassica juncea assessed as growth inhibition at 75 g of active ingredient/ha administered using post-emergence treatment measured 15 days post treatment protocol under greenhouse conditions; assay type: functional; method in brief: as §2
[17] = Phytotoxicity against Triticum aestivum (wheat) plant assessed as growth inhibition at 75 g of active ingredient/ha administered using post-emergence treatment measured 30 days post treatment protocol under greenhouse conditions; assay type: organism-based; details: in vivo, read-out: GI; method in brief: as §1
Brassica napus = test: Phytotoxicity against Brassica napus (oilseed rape) assessed as growth inhibition at 450 g of active ingredient/ha administered using post-emergence treatment measured 30 days post treatment protocol under greenhouse conditions; assay type: organism-based; details: in vivo, other, 720 h; method in brief: as §1

Q: With `CCS(=O)(=O)Nc1cc(-n2nc(C)n(Cc3ccccc3/C(=N\OC)C(=O)OC)c2=O)c(F)cc1Cl` as the compound, how does the Activity (Gossypium hirsutum [1]) read?
A: Toxic

Q: And the Activity (Gossypium hirsutum [2])?
A: Toxic

Q: And the inhibition at 720 h [3]?
A: 0%

Q: And the inhibition at 720 h [4]?
A: 80%

Q: What about the Activity (Zea mays [5]) of the same compound?
A: Toxic

Q: And the Activity (Zea mays [6])?
A: Toxic

Q: What about the inhibition at 720 h [7] of the same compound?
A: 60%

Q: What about the inhibition at 720 h [8] of the same compound?
A: 0%

Q: And the “growth inhibition (GI)” value (Digitaria sanguinalis)?
A: 50%

Q: What about the “growth inhibition (GI)” value (Senna tora [9]) of the same compound?
A: >80%

Q: What about the “growth inhibition (GI)” value (Senna tora [10]) of the same compound?
A: 50%

Q: What about the “growth inhibition (GI)” value (Chenopodium album [11]) of the same compound?
A: >80%

Q: And the “growth inhibition (GI)” value (Chenopodium album [12])?
A: 50%

Q: And the “growth inhibition (GI)” value (Amaranthus retroflexus [13])?
A: 100%

Q: What about the “growth inhibition (GI)” value (Echinochloa crus-galli) of the same compound?
A: 50%

Q: And the “growth inhibition (GI)” value (Cerastium arvense [14])?
A: 100%

Q: What about the “growth inhibition (GI)” value (Cerastium arvense [15]) of the same compound?
A: >80%

Q: What about the “growth inhibition (GI)” value (Eclipta prostrata) of the same compound?
A: >80%

Q: And the “growth inhibition (GI)” value (Amaranthus retroflexus [16])?
A: >80%

Q: What about the “growth inhibition (GI)” value (Brassica juncea) of the same compound?
A: >80%

Q: What about the inhibition at 720 h [17] of the same compound?
A: 40%

Q: What about the Activity (Brassica napus) of the same compound?
A: Toxic
